Experimental data reported in ChEMBL document CHEMBL5653631, “A Potent and Selective ULK1 Inhibitor Suppresses Autophagy and Sensitizes Cancer Cells to Nutrient Stress” (iScience, 2018).

Key:
[1] = target: T1, Serine/threonine-protein kinase TAO3 (Homo sapiens) (UniProt Q9H2K8); test: Inhibition of human recombinant TAO3 at 40 nM in presence of ATP by radiometric assay relative to control
T1 sequence (whole entry): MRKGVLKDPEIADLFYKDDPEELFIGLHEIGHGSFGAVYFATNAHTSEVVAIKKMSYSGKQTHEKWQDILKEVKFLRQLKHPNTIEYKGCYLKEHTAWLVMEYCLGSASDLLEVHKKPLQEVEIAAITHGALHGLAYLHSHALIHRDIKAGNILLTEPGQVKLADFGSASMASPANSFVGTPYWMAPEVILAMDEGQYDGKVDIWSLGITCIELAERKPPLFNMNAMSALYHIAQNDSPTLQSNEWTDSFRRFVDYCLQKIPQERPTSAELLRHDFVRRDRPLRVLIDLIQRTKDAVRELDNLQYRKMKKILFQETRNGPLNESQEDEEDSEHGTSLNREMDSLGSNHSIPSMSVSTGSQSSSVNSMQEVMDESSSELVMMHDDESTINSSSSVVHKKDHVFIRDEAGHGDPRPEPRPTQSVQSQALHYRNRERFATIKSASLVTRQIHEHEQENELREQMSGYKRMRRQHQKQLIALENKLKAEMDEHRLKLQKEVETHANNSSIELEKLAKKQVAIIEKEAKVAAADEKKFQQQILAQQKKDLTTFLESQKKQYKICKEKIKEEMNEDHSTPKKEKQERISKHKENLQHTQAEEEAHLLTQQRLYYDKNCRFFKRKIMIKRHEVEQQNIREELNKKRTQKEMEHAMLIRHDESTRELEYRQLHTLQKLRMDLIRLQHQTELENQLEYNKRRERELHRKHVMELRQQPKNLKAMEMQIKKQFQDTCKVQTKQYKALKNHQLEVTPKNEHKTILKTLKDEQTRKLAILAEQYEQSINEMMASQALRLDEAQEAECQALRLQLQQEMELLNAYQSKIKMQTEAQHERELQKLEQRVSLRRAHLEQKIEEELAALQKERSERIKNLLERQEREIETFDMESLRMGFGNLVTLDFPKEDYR

[2] = target: Tyrosine-protein kinase SYK (Homo sapiens) (UniProt P43405); test: Inhibition of human recombinant SYK at 40 nM related to control ULK1
[3] = target: Serine/threonine-protein kinase 32C (Homo sapiens) (UniProt Q86UX6); test: Inhibition of human recombinant YANK3 at 40 nM in presence of ATP by radiometric assay relative to control
[4] = target: Activin receptor type-1-like (Homo sapiens) (UniProt P37023); test: Inhibition of human recombinant ALK1 at 15 nM in presence of ATP by radiometric assay relative to control
In short: (§1)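 Panel of 327 recombinant human kinases, each assayed in vitro by radiometric activity assay in duplicate at a single inhibitor concentration per compound, chosen with reference to its ULK1 inhibition. Activity remaining was expressed as percent of vehicle control, and percent inhibition was calculated as 100 minus percent activity remaining.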

[5] = target: T2, Serine/threonine-protein kinase DCLK3 (Homo sapiens) (UniProt Q9C098); test: Inhibition of human recombinant DCAMKL3 at 15 nM in presence of ATP by radiometric assay relative to control
T2 sequence (whole entry): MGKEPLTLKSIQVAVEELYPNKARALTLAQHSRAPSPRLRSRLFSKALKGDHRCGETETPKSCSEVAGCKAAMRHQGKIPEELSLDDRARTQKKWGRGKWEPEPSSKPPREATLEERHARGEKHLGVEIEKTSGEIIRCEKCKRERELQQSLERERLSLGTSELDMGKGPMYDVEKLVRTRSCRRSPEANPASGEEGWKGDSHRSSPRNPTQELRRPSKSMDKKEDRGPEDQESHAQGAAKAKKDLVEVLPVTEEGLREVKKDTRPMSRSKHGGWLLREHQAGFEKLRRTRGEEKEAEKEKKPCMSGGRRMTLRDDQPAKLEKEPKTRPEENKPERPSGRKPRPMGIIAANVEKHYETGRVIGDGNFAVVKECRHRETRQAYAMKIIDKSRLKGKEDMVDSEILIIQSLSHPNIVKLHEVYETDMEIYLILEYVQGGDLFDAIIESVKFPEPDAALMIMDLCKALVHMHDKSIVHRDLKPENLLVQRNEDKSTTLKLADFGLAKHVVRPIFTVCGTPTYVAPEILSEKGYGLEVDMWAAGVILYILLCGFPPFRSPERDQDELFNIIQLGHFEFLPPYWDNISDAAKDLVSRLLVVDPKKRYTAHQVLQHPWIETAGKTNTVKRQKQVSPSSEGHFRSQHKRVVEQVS

[6] = target: T3, Activin receptor type-1 (Homo sapiens) (UniProt Q04771); test: Inhibition of human recombinant ALK2 at 500 nM related to control ULK1; in short: as §1
T3 sequence (whole entry): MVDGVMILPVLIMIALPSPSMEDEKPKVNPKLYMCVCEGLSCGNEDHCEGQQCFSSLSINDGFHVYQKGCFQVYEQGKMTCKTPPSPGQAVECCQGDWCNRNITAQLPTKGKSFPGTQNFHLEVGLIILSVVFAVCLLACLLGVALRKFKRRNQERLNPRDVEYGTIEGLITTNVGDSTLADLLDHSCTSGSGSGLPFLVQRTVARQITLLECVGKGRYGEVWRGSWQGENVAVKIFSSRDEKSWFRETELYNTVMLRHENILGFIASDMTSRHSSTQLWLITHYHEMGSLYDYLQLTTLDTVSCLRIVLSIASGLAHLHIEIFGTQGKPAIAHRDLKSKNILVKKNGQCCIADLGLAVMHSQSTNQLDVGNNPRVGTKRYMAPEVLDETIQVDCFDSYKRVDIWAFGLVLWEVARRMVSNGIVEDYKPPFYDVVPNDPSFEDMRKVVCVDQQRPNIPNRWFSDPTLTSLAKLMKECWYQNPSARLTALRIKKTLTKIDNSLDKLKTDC

[7] = target: SRSF protein kinase 2 (Homo sapiens) (UniProt P78362); test: Inhibition of human recombinant SRPK2 at 500 nM related to control ULK1
[8] = target: Cyclin-dependent kinase 5 (Homo sapiens) (UniProt Q00535); test: Inhibition of human recombinant CDK5 at 500 nM related to control ULK1
[9] = target: Cyclin-dependent kinase 4 (Homo sapiens) (UniProt P11802); test: Inhibition of human recombinant CDK4 at 500 nM related to control ULK1
[10] = target: Cyclin-dependent kinase 9 (Homo sapiens) (UniProt P50750); test: Inhibition of human recombinant CDK9 at 500 nM related to control ULK1
Sequence of Cyclin-dependent kinase 9 (Homo sapiens) (P50750 whole entry): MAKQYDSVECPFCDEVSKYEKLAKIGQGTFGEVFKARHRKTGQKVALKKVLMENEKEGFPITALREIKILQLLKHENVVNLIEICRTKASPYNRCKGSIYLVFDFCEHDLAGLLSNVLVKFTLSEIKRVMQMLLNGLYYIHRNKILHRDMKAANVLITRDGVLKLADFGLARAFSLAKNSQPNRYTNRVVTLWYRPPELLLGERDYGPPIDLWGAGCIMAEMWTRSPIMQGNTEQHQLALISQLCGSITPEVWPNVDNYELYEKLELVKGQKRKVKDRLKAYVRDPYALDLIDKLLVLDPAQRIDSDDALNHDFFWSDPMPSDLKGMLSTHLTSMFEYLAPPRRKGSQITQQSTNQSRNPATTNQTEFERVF

Sequence of Activin receptor type-1-like (Homo sapiens) (P37023 whole entry): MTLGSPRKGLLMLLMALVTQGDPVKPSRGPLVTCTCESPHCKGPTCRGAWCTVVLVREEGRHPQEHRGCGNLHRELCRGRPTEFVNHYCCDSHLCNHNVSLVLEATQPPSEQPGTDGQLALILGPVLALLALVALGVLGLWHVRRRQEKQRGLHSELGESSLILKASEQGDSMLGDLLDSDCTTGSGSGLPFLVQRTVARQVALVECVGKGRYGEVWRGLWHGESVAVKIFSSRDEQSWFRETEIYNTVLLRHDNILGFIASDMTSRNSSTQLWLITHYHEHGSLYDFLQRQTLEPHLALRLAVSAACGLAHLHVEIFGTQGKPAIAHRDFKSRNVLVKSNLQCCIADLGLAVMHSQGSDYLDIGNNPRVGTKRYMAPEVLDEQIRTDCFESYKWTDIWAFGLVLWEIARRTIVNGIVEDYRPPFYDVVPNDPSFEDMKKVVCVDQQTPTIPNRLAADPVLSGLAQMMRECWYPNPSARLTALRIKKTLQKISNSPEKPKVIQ
Sequence of Cyclin-dependent kinase 4 (Homo sapiens) (P11802 whole entry): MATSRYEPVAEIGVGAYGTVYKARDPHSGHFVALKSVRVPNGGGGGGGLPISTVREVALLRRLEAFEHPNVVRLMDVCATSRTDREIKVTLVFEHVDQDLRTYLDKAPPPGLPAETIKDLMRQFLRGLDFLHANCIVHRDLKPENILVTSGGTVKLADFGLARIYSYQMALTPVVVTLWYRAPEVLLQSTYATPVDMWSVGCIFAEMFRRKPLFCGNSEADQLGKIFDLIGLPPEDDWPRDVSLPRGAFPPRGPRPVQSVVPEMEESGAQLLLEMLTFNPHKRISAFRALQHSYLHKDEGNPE
Sequence of Cyclin-dependent kinase 5 (Homo sapiens) (Q00535 whole entry, looked up): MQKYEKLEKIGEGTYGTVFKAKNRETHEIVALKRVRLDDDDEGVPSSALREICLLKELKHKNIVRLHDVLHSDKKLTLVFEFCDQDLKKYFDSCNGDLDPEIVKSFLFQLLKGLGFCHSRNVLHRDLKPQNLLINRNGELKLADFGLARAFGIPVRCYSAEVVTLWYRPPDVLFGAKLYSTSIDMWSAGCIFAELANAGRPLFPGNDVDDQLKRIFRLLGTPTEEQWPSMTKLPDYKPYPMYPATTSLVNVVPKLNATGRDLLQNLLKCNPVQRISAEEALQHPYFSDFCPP
Sequence of SRSF protein kinase 2 (Homo sapiens) (P78362 whole entry, looked up): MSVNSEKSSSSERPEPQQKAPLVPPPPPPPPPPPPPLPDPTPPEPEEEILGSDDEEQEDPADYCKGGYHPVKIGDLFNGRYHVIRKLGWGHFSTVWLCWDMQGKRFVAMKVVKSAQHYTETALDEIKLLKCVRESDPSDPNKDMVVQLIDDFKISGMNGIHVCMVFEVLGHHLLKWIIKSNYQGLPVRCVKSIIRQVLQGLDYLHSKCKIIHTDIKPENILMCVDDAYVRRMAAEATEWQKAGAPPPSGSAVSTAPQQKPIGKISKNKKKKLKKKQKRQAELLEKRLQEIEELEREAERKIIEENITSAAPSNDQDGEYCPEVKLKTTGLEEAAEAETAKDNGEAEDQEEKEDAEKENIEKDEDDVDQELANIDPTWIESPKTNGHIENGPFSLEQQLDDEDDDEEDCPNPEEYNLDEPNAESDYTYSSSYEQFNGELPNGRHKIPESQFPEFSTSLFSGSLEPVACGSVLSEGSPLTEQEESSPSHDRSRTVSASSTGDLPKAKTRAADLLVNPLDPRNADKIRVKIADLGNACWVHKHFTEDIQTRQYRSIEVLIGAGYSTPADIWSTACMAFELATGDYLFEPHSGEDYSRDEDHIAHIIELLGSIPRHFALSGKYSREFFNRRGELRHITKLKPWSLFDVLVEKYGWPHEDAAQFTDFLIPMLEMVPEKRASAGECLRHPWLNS
Sequence of Serine/threonine-protein kinase 32C (Homo sapiens) (Q86UX6 whole entry): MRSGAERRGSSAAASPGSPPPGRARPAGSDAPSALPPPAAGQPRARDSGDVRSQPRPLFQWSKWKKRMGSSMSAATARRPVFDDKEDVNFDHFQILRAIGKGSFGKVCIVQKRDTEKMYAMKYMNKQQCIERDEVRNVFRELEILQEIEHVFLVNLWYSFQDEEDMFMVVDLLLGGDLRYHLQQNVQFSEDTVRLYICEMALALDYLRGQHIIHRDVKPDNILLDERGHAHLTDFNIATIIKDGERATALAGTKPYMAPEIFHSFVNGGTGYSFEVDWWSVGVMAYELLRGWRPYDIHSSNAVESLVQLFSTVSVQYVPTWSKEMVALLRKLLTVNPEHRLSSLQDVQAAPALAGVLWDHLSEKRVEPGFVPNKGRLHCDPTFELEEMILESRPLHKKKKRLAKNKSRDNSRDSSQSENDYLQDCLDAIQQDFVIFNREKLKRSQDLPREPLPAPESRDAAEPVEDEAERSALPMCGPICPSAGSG

`O=C(N[C@@H](C1CC1)C(F)(F)F)c1cc(-c2cnn3cc(-c4ccc(F)cc4)cnc23)cs1` showed an inhibition [1] of 0%, a fold change (FC) [2] of 0 and an inhibition [3] of 5%.
`CC(C)[C@H](NC(=O)c1cc(-c2cnn3cc(-c4ccc(OCCN5CCCCC5)cc4)cnc23)cs1)C(F)(F)F` gave an inhibition [4] of 7% and an inhibition [5] of 35%.
`CNC(=O)c1ccccc1Oc1nc(Nc2cc(OC)c(OC)c(OC)c2)ncc1Br` was tested, and the fold change (FC) [6] was 0.62, the fold change (FC) [7] was 0.07 and the fold change (FC) [8] was 0.77. It also gave a fold change (FC) [9] of 0 and a fold change (FC) [10] of 0.04.
